pIC50: −log10 of the molar value.
Key:
[1] = target: T1, Inhibitor of nuclear factor kappa-B kinase subunit alpha (Homo sapiens, UniProt O15111); assay: Inhibition of IKK1-mediated phosphorylation of GST-IkappaBalpha fusion protein afterr 60 mins by fluorescence polarization assay
T1 sequence (O15111 whole entry): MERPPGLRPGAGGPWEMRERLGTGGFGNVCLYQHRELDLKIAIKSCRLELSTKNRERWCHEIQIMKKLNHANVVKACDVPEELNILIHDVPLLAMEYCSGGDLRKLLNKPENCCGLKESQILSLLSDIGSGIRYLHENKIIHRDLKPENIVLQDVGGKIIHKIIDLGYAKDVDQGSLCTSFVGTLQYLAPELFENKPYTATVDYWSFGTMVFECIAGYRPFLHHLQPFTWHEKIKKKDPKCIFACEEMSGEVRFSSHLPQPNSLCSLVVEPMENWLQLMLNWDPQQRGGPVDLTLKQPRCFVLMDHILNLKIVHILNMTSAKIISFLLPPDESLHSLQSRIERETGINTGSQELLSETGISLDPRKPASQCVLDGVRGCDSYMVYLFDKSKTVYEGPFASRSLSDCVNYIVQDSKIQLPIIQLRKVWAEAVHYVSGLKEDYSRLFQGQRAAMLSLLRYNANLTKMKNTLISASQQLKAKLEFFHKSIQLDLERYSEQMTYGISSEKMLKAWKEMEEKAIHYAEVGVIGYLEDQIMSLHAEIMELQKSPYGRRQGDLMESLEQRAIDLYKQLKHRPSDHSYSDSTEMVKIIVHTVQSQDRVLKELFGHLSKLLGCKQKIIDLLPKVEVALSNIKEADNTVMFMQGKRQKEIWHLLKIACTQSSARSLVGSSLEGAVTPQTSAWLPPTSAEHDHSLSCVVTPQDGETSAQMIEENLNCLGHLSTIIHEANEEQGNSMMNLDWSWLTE
How it was run: (§1)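 GST-IκBα (50 µg/mL) with 20 µM ATP in 25 mM Tris-HCl pH 7.5, 7.5 mM MgCl2, 1 mM DTT, 5% glycerol, BSA; reaction started by adding IKK enzyme (IKK-2 typically 3 µg/mL final) at room temperature. Stopped after 60 min with 33 mM EDTA. Phospho-IκBα quantified by fluorescence polarization, competing with a fluorescein-labelled phosphopeptide for anti-phospho-IκBα antibody.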

[2] = target: T2, Inhibitor of nuclear factor kappa-B kinase subunit beta (Homo sapiens, UniProt O14920); assay: Inhibition of IKK2-mediated phosphorylation of GST-IkappaBalpha fusion protein afterr 60 mins by fluorescence polarization assay; how it was run: as §1
T2 sequence (O14920 whole entry): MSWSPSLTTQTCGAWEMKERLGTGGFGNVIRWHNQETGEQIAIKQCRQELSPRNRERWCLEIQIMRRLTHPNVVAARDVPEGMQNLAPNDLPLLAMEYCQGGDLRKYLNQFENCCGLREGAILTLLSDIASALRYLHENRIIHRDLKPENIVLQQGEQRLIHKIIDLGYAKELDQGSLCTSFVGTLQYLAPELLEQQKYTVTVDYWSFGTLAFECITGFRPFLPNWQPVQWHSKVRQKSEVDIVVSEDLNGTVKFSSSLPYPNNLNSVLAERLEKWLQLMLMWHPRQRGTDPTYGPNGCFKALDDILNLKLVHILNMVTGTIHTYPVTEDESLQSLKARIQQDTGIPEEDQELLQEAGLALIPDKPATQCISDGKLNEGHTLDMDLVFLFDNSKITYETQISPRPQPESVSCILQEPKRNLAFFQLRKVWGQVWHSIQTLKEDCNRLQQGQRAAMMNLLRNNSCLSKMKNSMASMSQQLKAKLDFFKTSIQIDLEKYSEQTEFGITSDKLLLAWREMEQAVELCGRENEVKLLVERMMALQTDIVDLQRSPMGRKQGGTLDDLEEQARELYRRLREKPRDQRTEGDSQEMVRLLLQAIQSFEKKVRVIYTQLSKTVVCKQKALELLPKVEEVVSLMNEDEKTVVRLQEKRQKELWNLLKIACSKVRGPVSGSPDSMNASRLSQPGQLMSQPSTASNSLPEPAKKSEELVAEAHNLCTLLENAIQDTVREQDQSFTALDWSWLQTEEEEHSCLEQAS

Liver microsomes [3] = assay: Metabolic stability in rat liver microsomes assessed as clearance at 3 uM after 1 hr; format: ADME, Microsome
How it was run: (§2)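 Liver microsomes (mouse, human or rat) at 1 mg/mL protein with 3 µM compound in 65 mM phosphate buffer pH 7.4 and 1 mM NADPH, 37 °C, 1 h. Samples taken at 0 and 15 min and quenched with acetonitrile. Metabolic rate calculated from parent disappearance between 0 and 15 min.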

Liver microsomes [4] = assay: Metabolic stability in human liver microsomes assessed as clearance at 3 uM after 1 hr; format: ADME, Microsome; how it was run: as §2
[5] = Metabolic stability in mouse liver microsomes assessed as clearance at 3 uM after 1 hr; format: ADME, Microsome; how it was run: as §2
[6] = Cmax in rat at 2 mg/kg, iv; format: ADME, organism-based; design: dose 2 mg/kg, route intravenous; conditions: in vivo
How it was run: (§3)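 Some compounds were dosed as a cassette of five compounds at 2 mg/kg each, after prescreening to exclude potent CYP inhibitors (IC50 < 10 µM).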

[7] = AUC in rat at 2 mg/kg, iv; format: ADME, organism-based; design: dose 2 mg/kg, route intravenous; conditions: plasma; how it was run: as §3
[8] = Half life in rat at 2 mg/kg, iv; format: ADME, organism-based; design: dose 2 mg/kg, route intravenous; conditions: in vivo; how it was run: as §3
[9] = Clearance in rat at 2 mg/kg, iv; format: ADME, organism-based; design: dose 2 mg/kg, route intravenous; conditions: in vivo; how it was run: as §3
[10] = Volume of distribution at steady state in rat at 2 mg/kg, iv; format: ADME, organism-based; design: dose 2 mg/kg, route intravenous; conditions: in vivo, read-out: Vdss; how it was run: as §3
PBMC = assay: Inhibition of LPS-induced TNFalpha production in human PBMC preincubated for 30 mins before LPS challenge measured afterr 6 hrs by ELISA; format: functional, cell-based
How it was run: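 PBMCs from healthy donor blood, isolated over ficoll in RPMI containing EDTA and polymyxin, then resuspended in RPMI/10% FBS at 1 × 10^6 cells/mL. Compound preincubated 30 min, then LPS added (25 ng/mL final). Incubated 6 h at 37 °C, 5% CO2; supernatant TNF-α measured by ELISA.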

[11] = Cytotoxicity against human PBMC assessed as cell viability at 10 uM by alamar blue assay; format: cell-based; conditions: read-out: Activity

| Compound | pIC50 [1] | pIC50 [2] | CL (Liver microsomes [3]) [nmol/mg/min] | CL (Liver microsomes [4]) [nmol/mg/min] | CL [5] [nmol/mg/min] | Cmax [6] [nM] | AUC [7] [µM·h] | half-life [8] [min] | clearance [9] [mL/min/kg] | Vd [10] [L/kg] | pIC50 (PBMC) | viability at 10 µM [11] [%] |
| --- | --- | --- | --- | --- | --- | --- | --- | --- | --- | --- | --- | --- |
| CNc1nc2sc(-c3ccc(F)c(CNS(C)(=O)=O)c3)nc2c2c1ncn2C | 5.38 | 7.49 | 0.12 | 0.03 | 0.14 | 1200 | 0.8 | 24 | 20 | 0.4 |  |  |
| CNc1nc2cc(-c3ccccc3)nn2c2c1ncn2C | 6.00 | 7.47 | 0.05 | 0.11 | 0.17 | 3600 | 2.2 | 30 | 55 | 2.1 | 6.33 |  |
| CC(=O)NCCNc1nc2sc(-c3ccc(F)cc3)nc2c2c1ncn2C | 5.30 | 7.48 | 0 | 0.003 | 0.065 | 4700 | 2.7 | 24 | 16 | 0.5 |  | 80 |
| Cn1cnc2c(NCCN3CCCCC3)nc3sc(-c4ccc(F)cc4)nc3c21 | 5.08 | 7.25 |  |  |  |  |  |  |  |  |  | 0 |
| CNc1nc2sc(S(C)(=O)=O)nc2c2c1ncn2C | 5.12 | 7.09 |  |  |  |  |  |  |  |  | 5.48 |  |
| CNc1nc2sc(SC)nc2c2c1ncn2C | 5.59 | 7.55 |  |  |  |  |  |  |  |  | 6.24 |  |
| Cn1cnc2c(N)nc3sc(-c4ccc(F)cc4)nc3c21 | < 4.70 | 6.74 |  |  |  |  |  |  |  |  |  |  |
| CNc1nc2sc(N3CCCCCC3)nc2c2c1ncn2C |  | 6.89 | 0.25 | 0.15 | 0.29 | 300 | 0.25 | 24 | 83 | 2.6 | 6.35 |  |
| CNc1nc2c(nc(NC)c3ncn(C)c32)s1 | 5.47 | 6.04 |  |  |  |  |  |  |  |  | 5.59 |  |
| CNc1nc2sc(-c3ccc(F)cc3)nc2c2c1ncn2C | 5.51 | 7.59 | 0.095 | 0.13 | 0.21 | 1600 | 1.6 | 36 | 67 | 3.2 |  | 74 |
| CNc1nc2sc(NCCO)nc2c2c1ncn2C |  | 6.52 |  |  |  |  |  |  |  |  |  |  |
| CNc1nc2sc(C(=O)NC3CCCC3)nc2c2c1ncn2C |  | 6.80 |  |  |  |  |  |  |  |  |  |  |
| CNc1nc2sc(N3CCCCC3)nc2c2c1ncn2C | 5.21 | 6.68 |  |  |  |  |  |  |  |  | 6.18 |  |
